Assay results reported in ChEMBL document CHEMBL1124974, “Orally potent human renin inhibitors derived from angiotensinogen transition state: design, synthesis, and mode of interaction” (J Med Chem, 1990).

Experiments:
[1] = target: T1, Renin (Homo sapiens, UniProt P00797); assay: Tested for inhibition of human plasma renin; format: cell-free
T1 sequence (P00797 whole entry): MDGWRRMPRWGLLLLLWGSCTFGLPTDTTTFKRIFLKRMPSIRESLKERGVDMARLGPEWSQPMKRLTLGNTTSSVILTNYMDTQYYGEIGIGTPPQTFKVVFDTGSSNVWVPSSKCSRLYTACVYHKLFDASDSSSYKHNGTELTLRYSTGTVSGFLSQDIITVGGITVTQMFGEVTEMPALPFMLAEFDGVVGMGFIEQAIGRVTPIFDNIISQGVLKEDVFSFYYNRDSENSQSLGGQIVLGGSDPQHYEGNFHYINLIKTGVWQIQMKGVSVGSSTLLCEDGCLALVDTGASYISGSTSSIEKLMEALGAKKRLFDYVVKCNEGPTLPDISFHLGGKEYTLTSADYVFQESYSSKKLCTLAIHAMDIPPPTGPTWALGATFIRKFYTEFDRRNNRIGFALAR
Summary of the method: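 Human plasma containing EDTA-2Na (14 mM) and neomycin sulfate (0.3%) mixed with 0.5 M phosphate buffer pH 7.0, Phe-Ala-Pro (20 mM aqueous stock) and inhibitor in DMSO; 60 min at 37 °C; angiotensin I generated quantified by radioimmunoassay.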

[2] = target: T1, Renin; assay: Tested for inhibition of renin from human
[3] = target: T2, Cathepsin D (Bos taurus, UniProt P80209); assay: Tested for inhibition of Cathepsin D from bovine
T2 sequence (P80209 whole entry): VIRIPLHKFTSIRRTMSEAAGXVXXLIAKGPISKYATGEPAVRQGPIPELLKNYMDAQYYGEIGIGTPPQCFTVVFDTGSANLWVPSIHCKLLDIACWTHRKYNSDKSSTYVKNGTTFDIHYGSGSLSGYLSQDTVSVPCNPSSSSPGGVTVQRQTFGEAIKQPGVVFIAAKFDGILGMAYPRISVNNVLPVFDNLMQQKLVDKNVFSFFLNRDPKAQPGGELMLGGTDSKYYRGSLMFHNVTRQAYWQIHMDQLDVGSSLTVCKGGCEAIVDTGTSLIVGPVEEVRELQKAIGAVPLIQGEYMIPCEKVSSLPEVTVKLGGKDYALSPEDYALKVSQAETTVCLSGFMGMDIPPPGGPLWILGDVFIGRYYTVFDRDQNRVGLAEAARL
Summary of the method: (§1)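 Run at 37 °C with hemoglobin substrate at pH 3.2 for cathepsin D, casein substrate at pH 2.0 for pepsin.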

[4] = target: T3, Angiotensin-converting enzyme (Oryctolagus cuniculus, UniProt P12822); assay: Tested for inhibition of Angiotensin I converting enzyme from rabbit.
T3 sequence (P12822 whole entry): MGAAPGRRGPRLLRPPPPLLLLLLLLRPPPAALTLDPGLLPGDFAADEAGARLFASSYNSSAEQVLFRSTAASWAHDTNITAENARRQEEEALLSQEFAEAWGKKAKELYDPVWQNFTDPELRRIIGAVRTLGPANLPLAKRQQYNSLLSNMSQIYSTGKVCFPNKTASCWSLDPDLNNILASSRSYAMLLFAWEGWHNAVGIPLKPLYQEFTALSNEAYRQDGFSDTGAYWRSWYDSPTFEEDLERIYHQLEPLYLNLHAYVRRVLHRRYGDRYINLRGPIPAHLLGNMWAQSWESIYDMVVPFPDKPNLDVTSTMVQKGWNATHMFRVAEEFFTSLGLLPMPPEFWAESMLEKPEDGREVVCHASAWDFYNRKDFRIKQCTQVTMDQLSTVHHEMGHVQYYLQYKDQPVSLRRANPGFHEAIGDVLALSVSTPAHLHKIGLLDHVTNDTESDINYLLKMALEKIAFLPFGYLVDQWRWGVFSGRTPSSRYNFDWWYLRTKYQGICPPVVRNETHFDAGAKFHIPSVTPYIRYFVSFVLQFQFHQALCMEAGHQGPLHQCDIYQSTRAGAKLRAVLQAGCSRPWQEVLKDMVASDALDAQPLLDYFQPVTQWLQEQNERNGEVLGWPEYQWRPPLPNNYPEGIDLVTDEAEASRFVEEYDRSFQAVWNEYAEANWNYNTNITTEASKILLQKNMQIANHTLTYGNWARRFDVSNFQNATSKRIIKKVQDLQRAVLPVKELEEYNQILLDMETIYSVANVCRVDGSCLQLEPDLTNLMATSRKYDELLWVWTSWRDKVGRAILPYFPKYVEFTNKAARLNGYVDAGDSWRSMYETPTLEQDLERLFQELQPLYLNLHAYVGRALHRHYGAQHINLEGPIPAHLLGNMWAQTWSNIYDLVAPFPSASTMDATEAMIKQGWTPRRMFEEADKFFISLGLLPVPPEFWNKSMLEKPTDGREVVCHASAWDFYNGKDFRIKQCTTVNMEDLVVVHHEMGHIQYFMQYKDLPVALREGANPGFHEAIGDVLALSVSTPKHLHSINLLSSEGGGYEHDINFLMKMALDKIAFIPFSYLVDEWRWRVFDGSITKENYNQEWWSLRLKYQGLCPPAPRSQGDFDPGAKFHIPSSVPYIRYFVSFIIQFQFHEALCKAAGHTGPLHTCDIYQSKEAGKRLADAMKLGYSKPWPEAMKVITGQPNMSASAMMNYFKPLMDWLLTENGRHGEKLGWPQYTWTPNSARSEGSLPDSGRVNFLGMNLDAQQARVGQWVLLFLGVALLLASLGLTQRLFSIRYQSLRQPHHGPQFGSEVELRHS
Summary of the method: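 Inhibition measured at 37 °C with Hip-His-Leu substrate, pH 8.3.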

[5] = target: Pepsin A (Sus scrofa, UniProt P00791); assay: Tested for inhibition of pepsin from porcine; summary of the method: as §1
Chain of Pepsin A (P00791 whole entry): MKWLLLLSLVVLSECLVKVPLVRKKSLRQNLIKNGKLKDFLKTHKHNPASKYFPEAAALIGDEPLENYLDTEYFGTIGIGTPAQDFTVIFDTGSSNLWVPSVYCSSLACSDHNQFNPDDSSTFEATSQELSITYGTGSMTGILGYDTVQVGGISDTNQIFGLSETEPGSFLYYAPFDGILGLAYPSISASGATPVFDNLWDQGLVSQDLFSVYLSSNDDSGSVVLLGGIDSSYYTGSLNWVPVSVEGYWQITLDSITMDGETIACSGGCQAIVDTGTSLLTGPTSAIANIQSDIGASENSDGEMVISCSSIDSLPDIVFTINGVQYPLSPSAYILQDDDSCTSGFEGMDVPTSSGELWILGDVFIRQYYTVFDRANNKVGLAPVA

Compound | IC50 [1] | IC50 [2] | IC50 [3] | IC50 [4] | IC50 [5]
CC(C)OC(=O)[C@@H](O)[C@@H](CC1CCCCC1)NC(=O)[C@H](Cc1c[nH]cn1)NC(=O)[C@@H](CC(=O)N1CCOCC1)Cc1cccc2ccccc12 | 4200 nM | 2700 nM |  |  | 
CC(C)OC(=O)C(O)[C@@H](Cc1ccccc1)NC(=O)[C@H](Cc1cnc[nH]1)NC(=O)[C@@H](CC(=O)N1CCOCC1)Cc1cccc2ccccc12 (some centres not stated) | 270 nM | 110 nM |  |  | 
CC(C)CC(=O)N[C@H](C(=O)N[C@H](C(=O)N[C@@H](CC(C)C)[C@@H](O)CC(=O)N[C@@H](C)C(=O)N[C@@H](CC(C)C)[C@@H](O)CC(=O)O)C(C)C)C(C)C [PEPSTATIN] |  |  |  | > 100000 nM | 18 nM

The remaining lines, values ahead:

IC50 [1] | IC50 [2] | IC50 [3] | IC50 [4] | IC50 [5] | Compound
2100 nM | 3500 nM |  |  |  | CC(C)OC(=O)[C@H](O)[C@@H](CC1CCCCC1)NC(=O)[C@H](Cc1c[nH]cn1)NC(=O)[C@@H](CC(=O)N1CCOCC1)Cc1cccc2ccccc12
1500 nM | 4200 nM |  |  |  | CC(C)OC(=O)[C@H](O)[C@H](CC1CCCCC1)NC(=O)[C@H](Cc1c[nH]cn1)NC(=O)[C@H](CC(=O)N1CCOCC1)Cc1cccc2ccccc12
2300 nM | 2500 nM |  |  |  | CC(C)OC(=O)[C@H](O)[C@H](CC1CCCCC1)NC(=O)[C@@H](Cc1c[nH]cn1)NC(=O)[C@@H](CC(=O)N1CCOCC1)Cc1cccc2ccccc12
4.7 nM | 2.4 nM | 80000 nM | > 100000 nM | > 100000 nM | CC(C)OC(=O)[C@H](O)[C@H](CC1CCCCC1)NC(=O)[C@H](Cc1c[nH]cn1)NC(=O)[C@@H](CC(=O)N1CCOCC1)Cc1cccc2ccccc12
